Experimental data reported in ChEMBL document CHEMBL2429855, “Efforts toward broadening the spectrum of arylomycin antibiotic activity” (Bioorg Med Chem Lett, 2013).
Values after ≈ are worked out from the molar mass of the structure shown.

Legend:
[1] = tested on: Escherichia coli; test: Antibacterial activity against Escherichia coli MG1655 harboring lptD lepB (P84L) mutation assessed as growth inhibition after 22 hrs by broth microdilution method; format: functional; settings: K-12 substr. MG1655, 22 h
Summary of the method: (§1)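 MIC by broth microdilution against wild-type S. epidermidis RP62A, MSSA 8325, MRSA USA300 and E. coli MG1655. Also tested: S. aureus 8325 and E. coli MG1655 mutants made sensitive by mutating the resistance-conferring SPase Pro residue, an lptD hyperpermeable E. coli (outer membrane permeable to large molecules), and an E. coli combining lptD with SPase sensitization.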

[2] = tested on: Escherichia coli; test: Antibacterial activity against Escherichia coli MG1655 harboring lptD mutation assessed as growth inhibition after 22 hrs by broth microdilution method; format: functional; settings: K-12 substr. MG1655, 22 h; summary of the method: as §1
[3] = tested on: Escherichia coli; test: Antibacterial activity against Escherichia coli MG1655 harboring lepB (P84L) mutation assessed as growth inhibition after 22 hrs by broth microdilution method; format: functional; settings: K-12 substr. MG1655, 22 h; summary of the method: as §1
[4] = tested on: Staphylococcus aureus; test: Antibacterial activity against Staphylococcus aureus 8325 harboring spsB (P29S) mutation assessed as growth inhibition after 22 hrs by broth microdilution method; format: functional; settings: NCTC 8325, 22 h; summary of the method: as §1
[5] = tested on: Escherichia coli; test: Antibacterial activity against wild type Escherichia coli MG1655 assessed as growth inhibition after 22 hrs by broth microdilution method; format: functional; settings: K-12 substr. MG1655, 22 h; summary of the method: as §1
[6] = tested on: Staphylococcus aureus; test: Antibacterial activity against wild type methicillin-resistant Staphylococcus aureus USA300 assessed as growth inhibition after 22 hrs by broth microdilution method; format: functional; settings: USA300, 22 h; summary of the method: as §1
[7] = tested on: Staphylococcus aureus; test: Antibacterial activity against wild type methicillin-sensitive Staphylococcus aureus 8325 assessed as growth inhibition after 22 hrs by broth microdilution method; format: functional; settings: NCTC 8325, 22 h; summary of the method: as §1
[8] = tested on: Staphylococcus epidermidis; test: Antibacterial activity against wild type Staphylococcus epidermidis RP62A assessed as growth inhibition after 22 hrs by broth microdilution method; format: functional; summary of the method: as §1
[9] = molecular target: T1, Signal peptidase IB (Staphylococcus aureus, UniProt P0A070); test: Binding affinity to Staphylococcus aureus type-1 signal peptidase using decanoyl-LSSPAYNO2A-ADKabzPD and decanyol-LTPTAYNO2A-ASKKabzDD as substrate by fluorescence assay
T1 sequence (P0A070 whole entry): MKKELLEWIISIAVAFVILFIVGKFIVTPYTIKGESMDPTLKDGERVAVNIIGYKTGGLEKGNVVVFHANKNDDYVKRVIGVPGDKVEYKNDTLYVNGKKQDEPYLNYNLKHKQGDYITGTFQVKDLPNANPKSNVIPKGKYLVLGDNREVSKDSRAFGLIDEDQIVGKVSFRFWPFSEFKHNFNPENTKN

[10] = molecular target: Signal peptidase I (Escherichia coli K-12, UniProt P00803); test: Binding affinity to Escherichia coli type-1 signal peptidase lepB using decanoyl-LSSPAYNO2A-ADKabzPD and decanyol-LTPTAYNO2A-ASKKabzDD as substrate by fluorescence assay

| Structure (SMILES) | MIC [1] [µg/mL] | MIC [2] [µg/mL] | MIC [3] [µg/mL] | MIC [4] [µg/mL] | MIC [5] [µg/mL] | MIC [6] [µg/mL] | MIC [7] [µg/mL] | MIC [8] [µg/mL] | IC50 [9] [nM] | IC50 [10] [nM] |
| --- | --- | --- | --- | --- | --- | --- | --- | --- | --- | --- |
| CCCCCCCCCCCCCCCC(=O)N(C)[C@H](CO)C(=O)N[C@H](C)C(=O)NCC(=O)N(C)[C@@H]1C(=O)N[C@@H](C)C(=O)N[C@H](C(=O)O)Cc2ccc(O)c(c2)-c2cc1ccc2O [ARYLOMYCIN C16] | 0.02 (≈ 0.0227 µM) | 16 (≈ 18.2 µM) | 0.5 (≈ 0.567 µM) | 4 (≈ 4.54 µM) | > 64 | > 64 | > 64 | 0.25 (≈ 0.284 µM) | 1800 | 70 |
| CCCCCCCCCCCCCCCC(=O)N(C)[C@H](CO)C(=O)N[C@H](C)C(=O)NCC(=O)N(C)[C@@H]1C(=O)N[C@@H](C)C(=O)N[C@H](C(=O)NCC=O)Cc2ccc(O)c(c2)-c2cc1ccc2OP(=O)(OCc1ccccc1)OCc1ccccc1 | 0.3 (≈ 0.254 µM) | 64 (≈ 54.1 µM) | 16 (≈ 13.5 µM) | 32 (≈ 27.1 µM) | > 64 | > 64 | > 64 | 1 (≈ 0.846 µM) | 152 | 195 |
| CCCCCCCCCCCCCCCC(=O)N(C)[C@H](CO)C(=O)N[C@H](C)C(=O)NCC(=O)N(C)[C@@H]1C(=O)N[C@@H](C)C(=O)N[C@H](C(=O)NCP(=O)(O)O)Cc2ccc(O)c(c2)-c2cc1ccc2O | 0.1 (≈ 0.103 µM) | > 64 | 4 (≈ 4.11 µM) | > 64 | > 64 | 64 (≈ 65.7 µM) | > 64 | 8 (≈ 8.21 µM) | 16400 | 842 |
| CCCCCCCCCCCCCCCC(=O)N(C)[C@H](CO)C(=O)N[C@H](C)C(=O)NCC(=O)N(C)[C@@H]1C(=O)N[C@@H](C)C(=O)N[C@H](C(=O)O)Cc2ccc(O)c(c2)-c2cc1ccc2OCCO | 0.02 (≈ 0.0216 µM) | 16 (≈ 17.3 µM) | 1 (≈ 1.08 µM) | 8 (≈ 8.65 µM) | > 64 | > 64 | > 64 | 1 (≈ 1.08 µM) | 4220 | 75.7 |
| CCCCCCCCCCCCCCCC(=O)N(C)[C@H](CO)C(=O)N[C@H](C)C(=O)NCC(=O)N(C)[C@@H]1C(=O)N[C@@H](C)C(=O)N[C@H](C(=O)NCC=O)Cc2ccc(O)c(c2)-c2cc1ccc2O | 0.06 (≈ 0.0651 µM) | > 64 | 4 (≈ 4.34 µM) | 8 (≈ 8.68 µM) | > 64 | 16 (≈ 17.4 µM) | > 64 | 2 (≈ 2.17 µM) | 53.1 | 16.3 |
| CCCCCCCCCCCCCCCC(=O)N(C)[C@H](CO)C(=O)N[C@H](C)C(=O)NCC(=O)N(C)[C@@H]1C(=O)N[C@@H](C)C(=O)N[C@H](C(=O)NCC=O)Cc2ccc(O)c(c2)-c2cc1ccc2OCCN | 0.06 (≈ 0.0622 µM) | > 64 | 2 (≈ 2.07 µM) | 32 (≈ 33.2 µM) | > 64 | > 64 | > 64 | 1 (≈ 1.04 µM) | 332 | 87 |
| CCCCCCCCCCCCCCCC(=O)N(C)[C@H](CO)C(=O)N[C@H](C)C(=O)NCC(=O)N(C)[C@@H]1C(=O)N[C@@H](C)C(=O)N[C@H](C(=O)NCP(=O)(OC)OC)Cc2ccc(O)c(c2)-c2cc1ccc2O | 2 (≈ 2 µM) | > 64 | 64 (≈ 63.9 µM) | > 64 | > 64 | > 64 | > 64 | 8 (≈ 7.98 µM) | > 20000 | 20000 |
| CCCCCCCCCCCCCCCC(=O)N(C)[C@H](CO)C(=O)N[C@H](C)C(=O)NCC(=O)N(C)[C@@H]1C(=O)N[C@@H](C)C(=O)N[C@H](C(=O)O)Cc2ccc(O)c(c2)-c2cc1ccc2OP(=O)(O)O | 0.03 (≈ 0.0312 µM) | 32 (≈ 33.3 µM) | 1 (≈ 1.04 µM) | > 64 | > 64 | > 64 | > 64 | 0.3 (≈ 0.312 µM) | 1980 | 146 |
| CCCCCCCCCCCCCCCC(=O)N(C)[C@H](CO)C(=O)N[C@H](C)C(=O)NCC(=O)N(C)[C@@H]1C(=O)N[C@@H](C)C(=O)N[C@H](C(=O)NCC=O)Cc2ccc(O)c(c2)-c2cc1ccc2OCCO | 0.03 (≈ 0.031 µM) | 16 (≈ 16.6 µM) | 2 (≈ 2.07 µM) | 8 (≈ 8.28 µM) | > 64 | 64 (≈ 66.2 µM) | > 64 | 2 (≈ 2.07 µM) | 63.1 | 9.31 |
| CCCCCCCCCCCCCCCC(=O)N(C)[C@H](CO)C(=O)N[C@H](C)C(=O)NCC(=O)N(C)[C@@H]1C(=O)N[C@@H](C)C(=O)N[C@H](C(=O)NCP(=O)(OCC)OCC)Cc2ccc(O)c(c2)-c2cc1ccc2O | 2 (≈ 1.94 µM) | > 64 | > 64 | > 64 | > 64 | > 64 | > 64 | 8 (≈ 7.77 µM) | > 19400 | > 19400 |
| CCCCCCCCCCCCCCCC(=O)N(C)[C@H](CO)C(=O)N[C@H](C)C(=O)NCC(=O)N(C)[C@@H]1C(=O)N[C@@H](C)C(=O)N[C@H](CC(=O)NCC=O)Cc2ccc(O)c(c2)-c2cc1ccc2O | 2 (≈ 2.14 µM) | > 64 | > 64 | > 64 | > 64 | > 64 | > 64 | 32 (≈ 34.2 µM) | > 21400 | 1010 |
| CCCCCCCCCCCCCCCC(=O)N(C)[C@H](CO)C(=O)N[C@H](C)C(=O)NCC(=O)N(C)[C@@H]1C(=O)N[C@@H](C)C(=O)N[C@H](C(=O)NCP(=O)(Oc2ccccc2)Oc2ccccc2)Cc2ccc(O)c(c2)-c2cc1ccc2O | 8 (≈ 7.1 µM) | > 64 | > 64 | > 64 | > 64 | > 64 | > 64 | > 64 | > 17800 | > 17800 |
| CCCCCCCCCCCCCCCC(=O)N(C)[C@H](CO)C(=O)N[C@H](C)C(=O)NCC(=O)N(C)[C@@H]1C(=O)N[C@@H](C)C(=O)N[C@H](C(=O)O)Cc2ccc(O)c(c2)-c2cc1ccc2OCCN | 0.004 (≈ 0.00433 µM) | 4 (≈ 4.33 µM) | 0.5 (≈ 0.541 µM) | 4 (≈ 4.33 µM) | > 64 | 32 (≈ 34.6 µM) | > 64 | 0.1 (≈ 0.108 µM) | 3460 | 55.2 |
